Rows were chosen to be rich in hits. Some 1.6% of all compounds tested hit in one or more screens of this group.
PKA-R1A act – PKA-R1A complex activation. P00514+P68181. PKA-R1A dissociation, Cy5-IP20 fluorescence polarization; scaled: DMSO 0%, 113 µM cGMP 100%. activation, % at 11.4 µM. 340,000 tested, 0.083% active. AID 504707;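 active means percent activation above the mean of all tested compounds plus 3 SD, cut at about 19% in these data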;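 further: higher means more PKAc released from R1A so a rise in polarization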
HNF4A DNA FP – change in binding of human HNF4 alpha to DNA | AID 1224865 | 360,000 tested, 0.3% active | P41235 | activity change, % at 10 µM | HNF4a-FITC DNA binding, fluorescence polarization, 1 h; in the data active means activity change above about 30%, passing the limit was not always enough
Target sequence (P41235 whole entry, looked up): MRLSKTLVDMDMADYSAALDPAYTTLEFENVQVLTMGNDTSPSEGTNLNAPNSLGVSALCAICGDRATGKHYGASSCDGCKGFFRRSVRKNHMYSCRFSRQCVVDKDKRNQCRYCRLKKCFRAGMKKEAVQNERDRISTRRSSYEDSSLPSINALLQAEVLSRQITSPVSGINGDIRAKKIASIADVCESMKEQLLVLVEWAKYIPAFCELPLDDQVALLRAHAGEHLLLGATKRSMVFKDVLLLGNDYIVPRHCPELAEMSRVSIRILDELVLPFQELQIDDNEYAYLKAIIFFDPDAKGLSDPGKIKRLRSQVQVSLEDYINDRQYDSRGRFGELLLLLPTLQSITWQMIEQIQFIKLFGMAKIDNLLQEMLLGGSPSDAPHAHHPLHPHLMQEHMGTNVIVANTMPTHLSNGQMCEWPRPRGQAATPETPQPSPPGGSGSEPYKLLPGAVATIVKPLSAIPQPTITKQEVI
Rpn11 inh – inhibitors of human proteasome Rpn11 | O00487 | human 26S proteasome, Ub4-pepOG fluorescence polarization; 20S core pre-blocked with epoxomicin | calls only at 20 µM | 360,000 tested, 0.59% active;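 active means inhibition at 20 µM, scaled to each plate's controls, above about 33%, limit read from the data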
PKA-R2B act – activators of human PKA-R2B complex; P22694+P31323; PKA-R2B holoenzyme dissociation, Cy5-IP20 fluorescence polarization; R2B truncated from residue 108, S112A mutant; 0% DMSO only, 100% 113 µM cGMP; activation, % at 11.4 µM; 340,000 tested, 0.079% active; AID 504700;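 active means activation above a cutoff set at the mean over all compounds plus 3 SD, cut at about 18% in these data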;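 further: higher means more holoenzyme dissociation and a rise in polarization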
CSN inh – blocks human CSN-mediated cullin deneddylation | 360,000 tested, 0.38% active | Purified CSN, SCF-Nedd8-OG deneddylation, fluorescence polarization | Q92905 | inhibition, % at 12.5 µM;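 active means pattern-corrected inhibition above about 35%, with an unprinted fluorescence ratio check between 0.5 and 1.5, limit read from the data, passing the limit was not always enough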
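Schedule: reaction 90 min, room temperature / Assay system: HEK293T-derived human Csn5 enzyme / Input: Csn5 at 0.24 nM final / Measure: inhibition of Csn5 cleavage, % / Control set: substrate-only high control, full reaction low control / Technique: fluorescence polarization of the substrate / Buffer or medium: Tris/NaCl/DTT buffer, pH 7.5 / Reagent: SCFSkp2-Nedd8OG substrate at 10 nM final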
TPT1 inhibitor – inhibitors of Candida albicans tRNA 2'-phosphotransferase TPT1. 300,000 tested, 0.81% active. recombinant caTPT1, FP RNA substrate dephosphorylation. inhibition, % at 5 µM;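 active means inhibition above the mean of all tested compounds plus 3 SD, set per screening campaign, cut at about 24% in these data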
A number is an active result; 0 = inactive; - = not tested or not shown; + = active, no number.

SMILES	PKA-R1A act	HNF4A DNA FP	Rpn11 inh	PKA-R2B act	CSN inh	TPT1 inhibitor
CC(C)[C@H]1CN=C2N(C[C@H](C)NC(=O)CCC3CCCCC3)[C@H](Cc3ccc(O)cc3)CN21	0	0	0	0	74	0
O=C(NC1CC1)c1cccc2c1C(=O)c1ccc(N3CCC(N4CCCCC4)CC3)cc1S2(=O)=O	0	0	-	0	43	-
NC(Cc1ccc(C(F)(F)F)cc1)c1csc(Nc2cc(NCc3ccco3)ncn2)n1 (stereo unspecified)	-	0	0	-	0	-
CC(=O)c1ccc(N/C=C\C(=O)c2ccc(C)cc2)cc1	0	0	0	0	0	0
C#Cc1ccc(NC(=O)C2(C)CCN2C(=O)C2(c3ccccc3)CCCC2)cc1 (stereo unspecified)	-	0	0	-	0	-
CC1Cc2ccccc2N1S(=O)(=O)c1cccs1 (stereo unspecified)	0	115	-	0	57	0
N=c1n(Cc2ccccc2Cl)c2ccccc2n1CC(O)c1ccco1 (stereo unspecified)	0	61	0	0	0	0
Cn1cccc1-c1nc2ccc(NC(=O)c3ccco3)cc2[nH]1	0	0	0	0	0	0
CCc1ccc(N2CSC3=C(C#N)C(c4cccs4)CC(=O)N3C2)cc1 (stereo unspecified)	0	0	0	0	36	0
Cn1c(Sc2ccc(Br)cc2)c(C=O)c2ccccc21	0	0	0	0	0	0
COc1cccc(/C=C2/NC(=O)N(CC(=O)Nc3ccc(C)cc3)C2=O)c1OCc1cccc(C(=O)O)c1	0	0	0	0	37	0
Cc1onc(-c2c(F)cccc2Cl)c1C(=O)N=C(N)N1CC(C)OC(C)C1 (stereo unspecified)	0	0	0	0	0	0
CC(C)(C)NC(=O)C(c1ccc(-c2ccccc2)cc1)n1c(=O)c(-c2ccco2)nc2ccccc21 (stereo unspecified)	-	46	-	-	0	-
O=C(Nc1ccccc1)c1cc2ccccc2o1	0	0	0	0	0	0
CC(C)n1cc(/C=N/NC(=O)COc2cccc3cccnc23)c2ccccc21	0	0	0	0	0	0
COc1ccc(C2C(C#N)=C(N)Oc3cc(O)ccc32)cc1OC (stereo unspecified)	0	0	0	0	0	0
Cc1ccc(NC(=O)CN2C(=O)N/C(=C/c3ccccc3OCc3cccc(C(=O)O)c3)C2=O)cc1	0	0	0	0	72	0
O=C(O)CCn1cc(/C=C2/NC(=S)N(c3ccccc3)C2=O)c(-c2ccccc2)n1	0	0	0	0	0	0
COc1ccc(Cl)cc1NC(=O)CN1c2ccccc2CC1C (stereo unspecified)	0	32.6	0	0	0	0
OCCNc1nc2ccccc2n1CC(O)c1ccccc1 (stereo unspecified)	0	120.3	0	0	0	0
CCCSc1nc(C)c(-c2csc(C(C#N)=C3CCCC3)n2)cc1C#N	0	0	0	0	45	0
CCc1noc(C)c1C(=O)N1CCN(c2cccc(Cl)c2)CC1	0	0	0	0	0	-
CC(O)[C@H]1CC[C@H]2[C@@H]3CC[C@H]4C[C@@H](O)CC[C@]4(C)[C@H]3C(=O)C[C@]12C (stereo partly specified)	0	0	0	0	0	0
COc1nc(-c2ccc(C)cc2)ccc1-c1noc(-c2cccnc2)n1	0	0	0	0	0	0
COc1ccc(S(=O)(=O)NCc2cccnc2)cc1NC(=O)c1ccccc1C	0	0	+	0	0	-
SMILES	PKA-R1A act	HNF4A DNA FP	Rpn11 inh	PKA-R2B act	CSN inh	TPT1 inhibitor
CCOc1ccc(NC(=O)[C@H](Cc2ccccc2)NC(=O)C2CCNCC2)cc1	0	0	0	0	0	0
CC(C)(C)C(=O)/C=c1\s/c(=C\c2ccc(-c3ccc([N+](=O)[O-])cc3)o2)c(=O)n1CC(=O)NC(N)=O	0	0	-	0	0	104
COC(=O)c1cc(S(=O)(=O)N2c3ccccc3CC2C)cn1C (stereo unspecified)	0	0	0	0	38	0
Cc1sc2nc(CSCC(=O)Nc3ccc(C(=O)N(C)C)cc3)[nH]c(=O)c2c1C	0	0	0	0	0	-
O=C(Cn1cc(/C=N/NC(=O)c2ccccc2Br)c2ccccc21)Nc1ccc(F)cc1	0	0	0	0	0	0
COc1ccc(-c2csc3nc(-c4ccc(C)cc4)oc(=O)c23)cc1OC	0	48	0	0	0	0
CCN(C(=S)Nc1ccc(C(C)=O)cc1)C1CCCCC1	0	0	0	0	48	0
CCc1cccc(CC)c1NC(=S)NCC(c1cccnc1)N1CCOCC1 (stereo unspecified)	0	0	0	0	0	0
CN(CC(=O)Nc1ccc(F)cc1)C(=O)c1cc(-c2ccco2)nc2ccccc12	0	0	0	0	53.0	0
COc1cccc(NC(=O)CCC(=O)NCc2ccco2)c1	0	0	0	0	69.9	0

High-throughput results from PubChem BioAssay.
